In PMC7305479 (Russian Journal of Bioorganic Chemistry, 2020):

How the values were obtained:
[1] = tested on: respiratory syncytial virus A2; assay: Antiviral activity against respiratory syncytial virus in HEp-2 culture; assay type: cell-based, Human respiratory syncytial virus (RSV); details: for SI (selectivity index, CC50/EC50): RSV, HEp-2 cells
Procedure, shortened: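 HEp-2 monolayers infected with 10-fold dilutions (10–1–10–7) of RSV A2. Test compound was pre-applied 1 h in 3-fold dilutions, starting from the CC50-level concentration made from a 2000 µg/mL DMSO stock. It was re-added at double concentration with virus for 1 h, then washed out and re-applied for 6 days at 37°C, 5% CO2. Read-out was acetone-fixed cell-ELISA (TMB, OD 450 nm), with Reed–Muench titers.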

[2] = tested on: influenza virus strain A/PR/8/34 (H1N1); assay: organism not typed; assay type: cell-based, Influenza A virus (IVA); details: for SI (selectivity index, CC50/EC50): Influenza A virus, MDCK cells
[3] = tested on: broad spectrum of enveloped viruses; details: cited from earlier work
[4] = tested on: HEp-2 culture; assay: Cytotoxicity measurement; assay type: cell-based; details: for CC50: MTT, 24 h
Procedure, shortened: (§1)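 Test compound was diluted 2-fold in medium from 2000 µg/mL DMSO stocks and applied to washed monolayers for 24 h at 37°C, 5% CO2. Cells were PBS-washed, then given MTT ([…] in medium) for 1.5 h. The product was dissolved in 96% ethanol and OD read at 535 nm. CC50 was derived from the data by curve analysis.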

[5] = tested on: MDCK cell culture; assay: Cytotoxicity measurement; assay type: cell-based
Procedure, shortened: as §1

[6] = tested on: parainfluenza type 3 strain v2932; assay: microbe, parasite or virus in culture; assay type: cell-based, Human parainfluenza virus type 3 (PIV-3); details: for SI (selectivity index, CC50/EC50): PIV-3, HEp-2 cells
[7] = tested on: tick-borne encephalitis; details: cited from earlier work
[8] = Cytotoxicity measurement; assay type: cell-based; details: human, HEp-2 cells
Procedure, shortened: as §1

[9] = Cytotoxicity measurement; assay type: cell-based; details: dog, MDCK cells
Procedure, shortened: as §1

[10] = tested on: herpes simplex type 1; details: cited from earlier work
[11] = Solubility; assay type: physicochemical
[12] = human respiratory syncytial virus, HEp-2

## O=c1[nH]c(=O)n([C@@H]2O[C@H](CO)[C@@H](O)[C@@H]2O)cc1C#Cc1ccc2c3cccc4cccc(c5cccc1c52)c43 [aUY11 (II), 5-(perylen-3-ylethynyl)-arabino-uridine]
[1]; RSV A2 in HEp-2 cells
  EC50: 2.3 ± 0.1 µM
[2]; Influenza A virus A/PR/8/34 (H1N1) in MDCK cells
  EC50: 5.2 ± 0.4 µM
[3]
  antiviral activity (in words): highly active
[4]; HEp-2 culture (PIV-3 columns)
  CC50: 998 ± 59 µM
[4]; HEp-2 culture (RSV columns)
  CC50: 998 ± 59 µM
[5]; MDCK cell culture (IVA columns), MTT, 24 h
  CC50: 894 ± 23 µM
[6]; PIV-3 strain v2932 in HEp-2 cells
  EC50: 1.3 ± 0.3 µM

## CC(C)(C)C(=O)OCn1c(=O)c(C#Cc2ccc3c4cccc5cccc(c6cccc2c63)c54)cn(CC(=O)O)c1=O [cm1pUY11 (III), 1-carboxymethyl-3-pivaloyloxymethyl-5-(perylen-3-ylethynyl)uracil]
[1]
  SI (selectivity index, CC50/EC50): 24
[1]; [12]
  EC50: 1.9 ± 0.1 µM
[2]
  SI (selectivity index, CC50/EC50): 68
[2]; MDCK
  EC50: 0.5 ± 0.02 µM
[7]
  antiviral activity (in words): activity
[4]; HEp-2 cell culture, compared with the other three compounds
  cytotoxic properties (in words): significantly more pronounced cytotoxic properties
[8]
  CC50 at 24 h: 45 ± 3.4 µM
[5]; MDCK cell culture, compared with the other three compounds
  cytotoxic properties (in words): significantly more pronounced cytotoxic properties
[9]
  CC50 at 24 h: 34 ± 1.9 µM
[10]
  antiviral activity (in words): activity
[6]; Human respirovirus 3, HEp-2
  EC50: 4.3 ± 0.2 µM
[6]
  SI (selectivity index, CC50/EC50): 10

## O=c1[nH]c(=O)n([C@@H]2O[C@H](CO)[C@@H](O)[C@H]2O)cc1C#Cc1ccc2c3cccc4cccc(c5cccc1c52)c43 [rUY11 (IV), 5-(Perylen-3-ylethynyl)uridine]
[1]
  SI (selectivity index, CC50/EC50): 84
[1]; [12]
  EC50: 7.1 ± 0.2 µM
[2]
  SI (selectivity index, CC50/EC50): 100
[2]; MDCK
  EC50: 6.4 ± 1.2 µM
[11]; DMSO
  solubility in DMSO: fairly soluble
[11]; water
  solubility in water: only slightly soluble
[8]
  CC50 at 24 h: 599 ± 23 µM
[9]
  CC50 at 24 h: 658 ± 34 µM
[6]; Human respirovirus 3, HEp-2
  EC50: 2.9 ± 0.4 µM
[6]
  SI (selectivity index, CC50/EC50): 210

## O=c1[nH]c(=O)n([C@H]2C[C@H](O)[C@@H](CO)O2)cc1C#Cc1ccc2c3cccc4cccc(c5cccc1c52)c43 [dUY11 (I), 5-(perylen-3-ylethynyl)-2′-deoxy-uridine]
[1]
  SI (selectivity index, CC50/EC50): 330
[1]; [12]
  EC50: 1.8 ± 0.2 µM
[2]
  SI (selectivity index, CC50/EC50): 180
[2]; MDCK
  EC50: 2.7 ± 0.7 µM
[3]
  antiviral activity (in words): highly active
[8]
  CC50 at 24 h: 598 ± 44 µM
[9]
  CC50 at 24 h: 492 ± 56 µM
[6]; Human respirovirus 3, HEp-2
  EC50: 2.2 ± 0.5 µM
[6]
  SI (selectivity index, CC50/EC50): 270
